NF-kB expr up – raises NF-kB expression in human neuronal cells; 1.6% of 190,000 active; NF-kB reporter expression; active compounds read high; AID 1239; fold change at 12.5 µM; in the data active means fold change above about 3.3
APP 5'UTR act – APP 5'UTR luciferase reporter activation. SH-SY5Y APP 5'UTR luciferase reporter, luminescence; zero percent = DMSO vehicle wells. activation, % at 2 µM. 1% of 190,000 active;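 active means activation above a set limit, based on mean plus 3 SD of controls, cut at about 140% in these data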
Pf gamet viab – P. falciparum stage V gametocyte viability inhibition. P. falciparum stage V gametocytes, ATP luminescence, 24 h. inhibition, % at 10.9 µM. 0.065% of 150,000 active;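 active means inhibition above the mean plus 3 SD of compounds within the control limits, set per campaign, cut at about 38% in these data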;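 further: 0% = DMSO wells and 100% = medium only without gametocytes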
STAT3 act – increases IL-6 driven STAT3 reporter signal; U3A cells, IL-6 STAT3-luciferase reporter, luminescence; 100% = signal with IL-6 EC80 alone; activation (% of control), % at 5.6 µM; 0.91% of 190,000 active;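 active means activation above the screen-wide mean of compound activation plus 3 SD, cut at about 130% in these data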;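 further: 0% = background luminescence of wells with medium and substrate only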
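Test system: STAT3-luciferase reporter U3A cells; Detection: reporter luminescence signal; Times: 1 h compound pre-exposure, 6 h IL-6 stimulation, 37 °C; Benchmarks: IL-6-only high control; Also added: IL-6 stimulus at 33 ng/mL final.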
STAT1 activator – STAT1 signaling activation. NIH 3T3 STAT1-luciferase reporter, IFN-gamma, luminescence; 100% = IFN-gamma alone, no compound. activation (% of control), % at 5.5 µM. 2.6% of 200,000 active. AID 932;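 active means activation above the screen-wide mean activation plus 3 SD, cut at about 130% in these data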;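 further: raw ratio to IFN-gamma control signal so 100% means no change and 0% no light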
STAT1 inh – STAT1 signaling inhibition | NIH 3T3 STAT1-luciferase reporter, IFN-gamma, luminescence | inhibition, % at 5.5 µM | 0.35% of 200,000 active | AID 920;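 active means inhibition above a set limit, the mean inhibition across all tested compounds plus 3 SD, cut at about 34% in these data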;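 further: 0% = IFN-gamma with DMSO and 100% = IFN-gamma with 300 µM nifuroxazide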
* marks the source's active call; other numbers are inactive results; . = no result given. In the library only some 3.9% were active in any assay of this set; here they are far more common.

SMILES	NF-kB expr up	APP 5'UTR act	Pf gamet viab	STAT3 act	STAT1 activator	STAT1 inh
CC(=O)Nc1nc(COc2ccc3ccccc3c2)cs1	1.69	54.0	-17.7	99.7	117.3	-18.9
CC(=O)c1sc(NC(=O)C2(F)C(F)(F)C(F)(F)C(F)(F)C(F)(F)C2(F)F)nc1C	0.55	-11.6	-17.7	54.8	65.7	37.4*
COc1ccc(NC(=O)CCC(=O)c2ccc(F)cc2)cc1	.	.	14.2	.	.	.
N/C(=N\OC(=O)Cc1ccccc1)c1ccccc1Cl	1.64	48.2	11.3	100.5	147.4*	-51.1
O=C(Nc1ccccc1)C(=O)c1c[nH]c2ccccc12	.	.	0.2	.	.	.
O=C(N/C(=C\c1cccc([N+](=O)[O-])c1)C(=O)N1CCOCC1)c1ccc([N+](=O)[O-])cc1	0.68	0.1	18.3	117.0	130.6*	-34.7
CC(=O)Nc1ccc(S(=O)(=O)N2c3ccccc3NC(=O)CC2C)c(Cl)c1 (stereo not given)	.	.	8.2	.	.	.
CCOc1ccc(NC(=S)C(C#N)=C2N(C)c3ccccc3N2C)cc1	1.32	17.0	-32.7	103.2	96.5	2.1
Cn1c(=O)c(-c2ccccc2N)nc2ccccc21	1.12	-3.5	.	115.7	95.5	4.9
Cc1ccc2c(c1)NC(=O)c1cccnc1N2	2.9	54.0	.	108.1	139.3*	-44.1
COc1ccc(-c2nnc(SCC(=O)NCc3ccco3)o2)cc1	1.34	9.9	.	103.1	104.5	-4.8
COC(=O)c1ccccc1OCCOc1ccccc1C(=O)OC	1.2	-2.9	.	105.9	100.5	-0.6
O=C(NN=C1C2CC3CC1CC(Cl)(C3)C2)c1cccs1	1.35	140.9*	3.3	97.3	127.8	-31.2
COc1nc(-c2ccc(C)cc2)ccc1-c1noc(-c2ccco2)n1	1.29	12.9	2.2	112.4	114.6	-16.1
COc1ccc(C(=O)NC2CC(C)(C)Cc3occc32)cc1 (stereo not given)	1.39	11.8	.	101.0	94.3	6.2
NC(=O)COc1ccc(NC(=O)CC23CC4CC(CC(C4)C2)C3)cc1	.	.	-14.2	.	.	.
Oc1ccc(Br)cc1-c1cc(-c2ccccc2F)[nH]n1	1.35	16.6	0.0	134.2*	99.0	1.2
CN(C)c1oc(-c2ccc(Cl)cc2)nc1S(=O)(=O)c1ccccc1	0.97	-13.2	3.6	91.5	130.8*	-34.5
O=C(NC(=S)Nc1ccc2c(c1)OCCO2)c1ccccc1	4.69*	178.8*	.	73.3	128.5	-31.9
O=C(NC(=O)c1ccccc1)NC1(C(F)(F)F)OCCO1	4.25*	96.9	.	118.7	135.2*	-38.7
CCc1ccc(OCc2cnc(Cl)s2)cc1	1.46	5.8	-6.4	94.2	130.6*	-33.0
O=C(c1cc2nc(-c3ccc(F)cc3)cc(C(F)(F)F)n2n1)N1CCCCC1c1cccnc1 (stereo not given)	0.7	-6.5	-7.6	54.6	68.1	35.1*
Cc1ccc(-c2cn3nc(C)c(C)nc3n2)cc1	4.74*	46.5	.	107.4	110.9	-13.7
Cc1ccc2[nH]c(=O)c(CN(CC3CCCO3)C(=S)Nc3ccccc3)cc2c1 (stereo not given)	0.56	-9.2	-36.4	93.2	101.3	-1.5
COc1ccc(-c2cnn3c(N)c(S(=O)(=O)C(C)(C)C)cnc23)cc1	6.36*	4.0	-1.9	115.8	108.2	-9.1
SMILES	NF-kB expr up	APP 5'UTR act	Pf gamet viab	STAT3 act	STAT1 activator	STAT1 inh
O=C(Cc1ccccc1)Nc1ccc2c(c1)CCC2	1.96	32.1	-11.8	109.8	132.9*	-38.3
CCC1CCc2c(sc(NC(=O)c3ccco3)c2C(N)=O)C1 (stereo not given)	2.62	83.9	-7.1	108.2	130.6*	-39.9
Cc1ccc2nc(SCC(=O)c3c(C)[nH]c4ccccc34)[nH]c2c1	0.89	2.7	.	92.2	103.1	-3.5
O=C(Nc1ccc(/C=C/c2nc3ccccc3o2)cc1)c1cccc(C(F)(F)F)c1	1.06	14.9	.	81.0	124.6	-27.3
Cc1ccccc1N=CC1=C(O)c2ccccc2C1=O	1.31	140.3*	0.5	14.4	25.9	80.3*
CN1/C(=C\C(=O)c2cccnc2)Sc2ccccc21	2.83	126.6	-4.0	96.8	134.1*	-39.1
NS(=O)(=O)c1ccc(N/N=C/c2ccc3c(c2)OCO3)c([N+](=O)[O-])c1	1.34	9.1	20.3	99.6	114.7	-17.2
CN1CCCN(Cc2ccccc2Br)CC1	.	.	-8.0	.	.	.
COc1cccc(N2[C@@H](CC(C)=O)c3ccc(/C=C/C(C)=O)cc3S2(=O)=O)c1	.	.	1.0	.	.	.
Cc1nc(-c2ccccc2)sc1C(N)=O	1.22	16.9	5.1	100.8	101.0	-1.1
COc1ccccc1OCC(=O)Nc1ccccn1	1.13	125.4	-0.1	92.0	128.7*	-29.0
